Source: ChEMBL document CHEMBL1151747, “Orally bioavailable isothioureas block function of the chemokine receptor CXCR4 in vitro and in vivo” (J Med Chem, 2008)
Each block holds one molecule with its values, some of them ahead of it.

Legend:
[1] = target: T1, C-X-C chemokine receptor type 4 (Homo sapiens, UniProt P61073); assay: Activity at CXCR4 in human CEM cells assessed as inhibition of CXCL12-induced calcium mobilization; type: functional, cell-based, CCRF-CEM
In short: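 CEM cells are loaded with 4 µM Fluo-4 for 1 h at 37 °C, washed, then preincubated with antagonist for 2 h. Wells are run in quadruplicate on FLIPR.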

[2] = target: T1, C-X-C chemokine receptor type 4; assay: Displacement of [125I]CXCL12 from CXCR4 in human CEM cells; type: cell-based, CCRF-CEM
In short: (§1)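 Scintillation proximity assay. Membranes come from CEM cells (human CXCR4) or IR983F cells (rat CXCR4), prepared by homogenization in 20 mM HEPES, 1 mM EDTA pH 7.4 and stored at -80 °C. Nonspecific binding is defined with 400 nM unlabeled CXCL12. Incubation is 2 h at room temperature with shaking, then scintillation counting.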

[3] = system: Human immunodeficiency virus 1; assay: Antiviral activity against X4-tropic HIV1 3B assessed as inhibition of viral attachment; type: functional, organism-based; conditions: Human immunodeficiency virus 1, 3B
[4] = Fraction unbound in rat serum; type: ADME, cell-free
Blood [5] = assay: Inhibition of CXCL12-induced actin polymerization in rat whole blood; type: functional, tissue-based
In short: (§2)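 EDTA whole blood (100 µL) is preincubated with inhibitor diluted in PBS for 10 min at room temperature. CXCL12 (100 nM final) is added for 25 s at ambient temperature. […] Neutrophil F-actin is read by flow cytometry.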

[6] = Intrinsic clearance in human liver microsomes; type: ADME, Microsome
In short: (§3)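 Compound is incubated with human or rat liver microsomes; intrinsic clearance is given in µL min-1 mg-1.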

Cytochrome P450 1A2 = target: T2, Cytochrome P450 1A2 (Homo sapiens, UniProt P05177); assay: Inhibition of CYP1A2; type: ADME
T2 sequence (P05177 whole entry): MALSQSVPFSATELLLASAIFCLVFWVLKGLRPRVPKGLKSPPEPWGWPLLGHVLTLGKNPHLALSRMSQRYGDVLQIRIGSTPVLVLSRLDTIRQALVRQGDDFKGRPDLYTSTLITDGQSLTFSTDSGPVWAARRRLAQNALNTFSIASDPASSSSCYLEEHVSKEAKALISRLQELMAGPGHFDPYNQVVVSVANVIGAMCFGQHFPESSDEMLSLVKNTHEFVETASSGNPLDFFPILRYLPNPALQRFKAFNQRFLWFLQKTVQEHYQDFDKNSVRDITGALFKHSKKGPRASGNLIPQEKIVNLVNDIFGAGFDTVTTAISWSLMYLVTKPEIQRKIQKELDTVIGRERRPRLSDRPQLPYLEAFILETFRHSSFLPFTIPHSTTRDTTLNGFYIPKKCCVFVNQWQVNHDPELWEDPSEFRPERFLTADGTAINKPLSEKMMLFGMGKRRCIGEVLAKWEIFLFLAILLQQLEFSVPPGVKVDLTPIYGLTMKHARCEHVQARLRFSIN

[7] = Partition coefficient, log P of the compound; type: physicochemical; conditions: octanol/water
[8] = Solubility in pH 6.8 buffer; type: physicochemical
[9] = target: T3, C-C chemokine receptor type 9 (Homo sapiens, UniProt P51686); assay: Inhibition of CCR9
T3 sequence (P51686 whole entry): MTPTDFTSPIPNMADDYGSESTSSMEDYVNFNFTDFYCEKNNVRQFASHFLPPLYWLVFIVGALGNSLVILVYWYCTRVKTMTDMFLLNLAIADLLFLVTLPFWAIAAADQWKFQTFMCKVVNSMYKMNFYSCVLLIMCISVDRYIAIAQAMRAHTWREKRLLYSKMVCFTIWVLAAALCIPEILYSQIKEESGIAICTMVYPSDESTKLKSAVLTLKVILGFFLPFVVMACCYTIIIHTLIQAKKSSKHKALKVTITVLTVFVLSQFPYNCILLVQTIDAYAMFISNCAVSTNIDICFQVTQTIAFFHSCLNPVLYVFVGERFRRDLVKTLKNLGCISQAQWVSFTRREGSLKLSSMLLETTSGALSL

Cytochrome P450 2C19 = Cytochrome P450 2C19 (Homo sapiens, UniProt P33261); assay: Inhibition of CYP2C19; type: ADME
[10] = target: T4, C-X-C chemokine receptor type 2 (Homo sapiens, UniProt P25025); assay: Inhibition of CXCR2
T4 sequence (P25025 whole entry): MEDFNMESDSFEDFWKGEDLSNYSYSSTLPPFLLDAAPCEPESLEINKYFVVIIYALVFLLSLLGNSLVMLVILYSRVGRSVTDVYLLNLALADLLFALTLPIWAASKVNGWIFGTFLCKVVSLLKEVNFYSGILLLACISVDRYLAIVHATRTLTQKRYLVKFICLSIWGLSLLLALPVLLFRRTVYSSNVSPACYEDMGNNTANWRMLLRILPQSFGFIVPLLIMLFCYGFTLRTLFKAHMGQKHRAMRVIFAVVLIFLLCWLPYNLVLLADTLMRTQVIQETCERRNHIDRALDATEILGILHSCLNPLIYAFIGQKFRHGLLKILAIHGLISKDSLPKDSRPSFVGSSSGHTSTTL

[11] = Fraction unbound in human serum; type: ADME, cell-free
[12] = Dissociation constant, pKa of the compound; type: physicochemical
[13] = target: C-C chemokine receptor type 5 (Homo sapiens, UniProt P51681); assay: Inhibition of CCR5
Cytochrome P450 3A4 = Cytochrome P450 3A4 (Homo sapiens, UniProt P08684); assay: Inhibition of CYP3A4; type: ADME
Cytochrome P450 2C9 = Cytochrome P450 2C9 (Homo sapiens, UniProt P11712); assay: Inhibition of CYP2C9; type: ADME
[14] = target: C-X-C chemokine receptor type 4 (Rattus norvegicus, UniProt O08565); assay: Displacement of [125I]CXCL12 from CXCR4 in rat IR983F cells; type: cell-based; in short: as §1
Blood [15] = assay: Inhibition of CXCL12-induced actin polymerization in human whole blood; type: functional, tissue-based; in short: as §2
[16] = Tmax in Lewis rat at 10 mg/kg, po; type: ADME, organism-based; parameters: dose 10 mg/kg, route oral; conditions: in vivo
[17] = Solubility in pH 1.0 buffer; type: physicochemical
[18] = target: T5, C-C chemokine receptor type 7 (Homo sapiens, UniProt P32248); assay: Inhibition of CCR7
T5 sequence (P32248 whole entry): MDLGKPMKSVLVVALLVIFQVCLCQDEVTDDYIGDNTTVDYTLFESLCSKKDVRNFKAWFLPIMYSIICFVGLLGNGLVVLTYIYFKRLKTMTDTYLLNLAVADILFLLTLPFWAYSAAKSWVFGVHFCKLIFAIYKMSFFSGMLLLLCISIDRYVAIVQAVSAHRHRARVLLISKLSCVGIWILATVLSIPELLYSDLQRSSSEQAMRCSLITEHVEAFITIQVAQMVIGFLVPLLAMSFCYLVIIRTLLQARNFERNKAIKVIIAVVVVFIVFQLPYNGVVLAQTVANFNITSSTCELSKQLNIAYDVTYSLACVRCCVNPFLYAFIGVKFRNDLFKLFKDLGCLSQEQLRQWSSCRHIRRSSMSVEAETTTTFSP

[19] = target: T6, C-C chemokine receptor type 4 (Homo sapiens, UniProt P51679); assay: Inhibition of CCR4
T6 sequence (P51679 whole entry): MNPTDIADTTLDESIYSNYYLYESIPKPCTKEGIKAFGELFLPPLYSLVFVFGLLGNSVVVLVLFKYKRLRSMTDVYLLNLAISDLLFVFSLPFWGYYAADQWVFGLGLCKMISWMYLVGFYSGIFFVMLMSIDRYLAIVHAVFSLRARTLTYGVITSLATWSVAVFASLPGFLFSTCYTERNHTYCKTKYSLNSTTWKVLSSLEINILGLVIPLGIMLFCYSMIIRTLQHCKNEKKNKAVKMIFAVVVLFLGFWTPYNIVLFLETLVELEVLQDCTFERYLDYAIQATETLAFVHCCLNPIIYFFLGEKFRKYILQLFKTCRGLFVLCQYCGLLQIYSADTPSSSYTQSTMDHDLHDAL

Rattus norvegicus = assay: Reduction in actin polymerization in Lewis rat blood at 30 mg/kg/day administered through osmotic pump for 5 days relative to control; type: functional; parameters: scale not given: the % may be the effect or the level left
In short: (§4)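 Lewis rats (n = 3) receive 30 mg/kg·d via osmotic pumps for 5 days. Blood is sampled on day 5 and analyzed ex vivo.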

[20] = Distribution coefficient, log D of the compound; type: physicochemical; conditions: octanol/water
[21] = Drug level in Lewis rat blood at 30 mg/kg/day administered through osmotic pump for 5 days; type: ADME, organism-based; conditions: other: administered through osmotic pump, read-out: Drug uptake; in short: as §4
[22] = Half life in Lewis rat at 10 mg/kg, po; type: ADME, organism-based; parameters: dose 10 mg/kg, route oral; conditions: in vivo
[23] = Intrinsic clearance in rat liver microsomes; type: ADME, Microsome; in short: as §3
[24] = Oral bioavailability in Lewis rat at 10 mg/kg; type: ADME, organism-based; conditions: in vivo

T1 sequence (P61073 whole entry): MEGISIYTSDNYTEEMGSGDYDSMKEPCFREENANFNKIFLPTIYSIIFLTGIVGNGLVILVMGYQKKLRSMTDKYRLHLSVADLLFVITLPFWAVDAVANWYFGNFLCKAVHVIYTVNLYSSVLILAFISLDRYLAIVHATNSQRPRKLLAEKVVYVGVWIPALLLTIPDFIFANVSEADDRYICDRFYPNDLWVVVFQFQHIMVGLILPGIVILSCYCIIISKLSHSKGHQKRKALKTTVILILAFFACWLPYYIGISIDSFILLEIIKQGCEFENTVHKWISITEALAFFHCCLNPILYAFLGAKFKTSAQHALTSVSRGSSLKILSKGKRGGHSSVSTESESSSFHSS
C-X-C chemokine receptor type 4 (Rattus norvegicus, UniProt O08565), sequence (O08565 whole entry): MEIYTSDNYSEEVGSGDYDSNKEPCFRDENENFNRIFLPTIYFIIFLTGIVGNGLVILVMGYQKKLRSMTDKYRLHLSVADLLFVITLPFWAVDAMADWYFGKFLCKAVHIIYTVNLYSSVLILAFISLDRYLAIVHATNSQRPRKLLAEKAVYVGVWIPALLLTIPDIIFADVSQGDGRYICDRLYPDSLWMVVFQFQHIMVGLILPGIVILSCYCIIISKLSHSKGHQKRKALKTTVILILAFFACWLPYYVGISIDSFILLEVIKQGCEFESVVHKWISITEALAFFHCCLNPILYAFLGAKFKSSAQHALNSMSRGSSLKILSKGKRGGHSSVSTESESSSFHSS
Cytochrome P450 3A4, sequence (P08684 whole entry): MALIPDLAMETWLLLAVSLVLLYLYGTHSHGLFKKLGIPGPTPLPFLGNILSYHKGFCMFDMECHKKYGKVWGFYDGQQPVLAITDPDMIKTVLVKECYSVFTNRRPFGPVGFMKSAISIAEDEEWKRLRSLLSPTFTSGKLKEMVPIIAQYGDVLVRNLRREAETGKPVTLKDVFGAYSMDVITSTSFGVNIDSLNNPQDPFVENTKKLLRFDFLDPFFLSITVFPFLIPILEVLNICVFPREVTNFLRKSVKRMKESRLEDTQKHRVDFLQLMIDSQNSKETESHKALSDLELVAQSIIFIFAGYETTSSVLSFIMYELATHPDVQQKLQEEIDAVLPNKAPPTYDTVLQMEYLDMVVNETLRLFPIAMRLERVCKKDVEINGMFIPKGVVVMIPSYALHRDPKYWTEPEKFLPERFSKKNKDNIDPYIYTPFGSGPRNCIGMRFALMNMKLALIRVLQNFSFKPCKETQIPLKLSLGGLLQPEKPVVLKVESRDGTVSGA
Cytochrome P450 2C9, sequence (P11712 whole entry): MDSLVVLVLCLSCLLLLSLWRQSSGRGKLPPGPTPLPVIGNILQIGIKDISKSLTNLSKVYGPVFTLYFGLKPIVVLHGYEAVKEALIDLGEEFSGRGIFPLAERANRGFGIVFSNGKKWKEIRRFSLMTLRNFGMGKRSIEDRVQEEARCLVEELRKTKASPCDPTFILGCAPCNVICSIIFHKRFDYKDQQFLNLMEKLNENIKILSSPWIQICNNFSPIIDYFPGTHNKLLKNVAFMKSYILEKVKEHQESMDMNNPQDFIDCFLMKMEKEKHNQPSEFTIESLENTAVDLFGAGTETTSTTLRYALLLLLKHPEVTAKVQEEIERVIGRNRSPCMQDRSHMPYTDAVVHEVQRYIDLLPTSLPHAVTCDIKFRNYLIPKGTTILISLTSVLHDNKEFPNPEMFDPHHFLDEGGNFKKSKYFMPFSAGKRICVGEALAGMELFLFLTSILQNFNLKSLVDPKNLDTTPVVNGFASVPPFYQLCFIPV
Cytochrome P450 2C19, sequence (P33261 whole entry): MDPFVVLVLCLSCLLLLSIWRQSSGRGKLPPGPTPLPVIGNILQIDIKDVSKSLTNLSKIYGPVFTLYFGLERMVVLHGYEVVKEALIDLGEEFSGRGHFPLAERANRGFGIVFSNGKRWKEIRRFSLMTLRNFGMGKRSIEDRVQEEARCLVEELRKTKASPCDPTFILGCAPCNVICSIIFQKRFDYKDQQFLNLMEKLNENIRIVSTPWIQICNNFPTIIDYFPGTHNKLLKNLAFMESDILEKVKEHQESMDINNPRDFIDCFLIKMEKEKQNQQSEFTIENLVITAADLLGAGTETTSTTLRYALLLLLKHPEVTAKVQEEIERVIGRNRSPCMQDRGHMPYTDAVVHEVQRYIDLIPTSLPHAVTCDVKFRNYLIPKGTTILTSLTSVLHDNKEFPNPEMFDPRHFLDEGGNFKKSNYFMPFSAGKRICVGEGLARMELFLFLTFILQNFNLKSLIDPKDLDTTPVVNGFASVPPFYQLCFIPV
C-C chemokine receptor type 5, sequence (P51681 whole entry): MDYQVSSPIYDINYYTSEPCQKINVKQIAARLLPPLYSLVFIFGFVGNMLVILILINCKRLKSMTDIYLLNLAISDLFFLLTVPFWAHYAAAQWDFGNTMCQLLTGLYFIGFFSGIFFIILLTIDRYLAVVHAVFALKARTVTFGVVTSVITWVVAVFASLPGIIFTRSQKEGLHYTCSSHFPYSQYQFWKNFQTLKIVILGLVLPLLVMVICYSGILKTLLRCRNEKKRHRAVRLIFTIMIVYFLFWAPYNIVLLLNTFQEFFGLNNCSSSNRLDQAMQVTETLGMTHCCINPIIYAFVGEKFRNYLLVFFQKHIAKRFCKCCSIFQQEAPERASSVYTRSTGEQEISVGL

SMILES: C1=C(CS/C(=N\C2CCCCC2)NC2CCCCCCC2)N2CCN=C2S1
IC50 [1]: 8 nM
IC50 [2]: 28 nM

SMILES: c1cc(CN2CCCNCCNCCCNCC2)ccc1CN1CCCNCCNCCCNCC1 [PLERIXAFOR]
IC50 [3]: 3 nM
IC90 [3]: 50 nM

SMILES: C1=C(CS/C(=N\C2CCCC2)NC2CCCC2)N2CCN=C2S1
IC50 [1]: 493 nM
IC50 [2]: 3830 nM

SMILES: CC(C)(C)C1CCC(NC(=NC2CCCCC2)SCC2=CSC3=NCCN23)CC1 (centres undefined)
IC50 [1]: 437 nM
IC50 [2]: 1530 nM

SMILES: C1=C(CS/C(=N\C2CCCCC2)NC2CCCCC2)N2CCN=C2S1
fraction unbound [4]: 0.54
IC50 (Blood [5]): 86 nM
microsomal CLint [6]: 51 µL/min/mg
IC50 (Cytochrome P450 1A2): > 10000 nM
logP [7]: 3.5
solubility [8]: > 5000 µg/mL
IC50 [9]: > 3000 nM
IC50 [1]: 11 nM
IC50 (Cytochrome P450 2C19): > 10000 nM
IC50 [10]: > 3000 nM
fraction unbound [11]: 0.29
pKa [12]: 7.7
IC50 [13]: > 3000 nM
IC50 (Cytochrome P450 3A4): 3860 nM
IC50 (Cytochrome P450 2C9): > 10000 nM
IC50 [14]: 55 nM
IC50 (Blood [15]): 32 nM
Tmax [16]: 0.5 h
IC50 [3]: 40 nM
IC90 [3]: 720 nM
solubility [17]: > 5000 µg/mL
IC50 [18]: > 3000 nM
IC50 [19]: > 3000 nM
Activity (Rattus norvegicus): >80%
logD [20]: -0.2
concentration at 120 h [21]: 1000 nM
half-life [22]: 7.2 h
IC50 [2]: 48 nM
microsomal CLint [23]: 411 µL/min/mg
bioavailability [24]: 14%

SMILES: NC(N)=NCCC[C@@H]1NC(=O)[C@H](CCCN=C(N)N)NC(=O)[C@@H](Cc2ccc(O)cc2)NC(=O)CNC(=O)[C@H](c2ccc3ccccc3c2)NC1=O
IC50 [14]: 1440 nM
IC50 [2]: 109 nM

SMILES: C1=C(CSC(=NC2CCCCC2)NC2C3CC4CC(C3)CC2C4)N2CCN=C2S1 (centres undefined)
IC50 [1]: 13 nM
IC50 [2]: 81 nM

SMILES: C1=C(CS/C(=N\C2CCCCC2)Nc2ccccc2)N2CCN=C2S1
IC50 [1]: 5270 nM
IC50 [2]: > 10000 nM

Next, values leading:

IC50 [1]: 8120 nM
IC50 [2]: > 10000 nM
SMILES: c1ccc2c(c1)nc1scc(CS/C(=N\C3CCCCC3)NC3CCCCC3)n12

IC50 [1]: 2.1 nM
IC50 [3]: 10 nM
IC90 [3]: 130 nM
IC50 [2]: 8.8 nM
SMILES: CC1(C)CN2C(CS/C(=N\C3CCCCCC3)NC3CCCCCC3)=CSC2=N1

IC50 [1]: 9130 nM
IC50 [2]: > 10000 nM
SMILES: C/N=c1/scc(CS/C(=N\C2CCCCC2)NC2CCCCC2)n1C

IC50 [1]: 304 nM
IC50 [2]: 1870 nM
SMILES: C1=C(CS/C(=N\C2CCCCC2)NC23CC4CC(CC(C4)C2)C3)N2CCN=C2S1
